In ChEMBL document CHEMBL1649417, “α,β-Unsaturated carbonyl system of chalcone-based derivatives is responsible for broad inhibition of proteasomal activity and preferential killing of human papilloma virus (HPV) positive cervical cancer cells” (J Med Chem, 2011):
pIC50: −log10 of the molar value. Calls of active or inactive are those of the source. The rule behind the calls is not given here.

What was measured:
CaSki (Homo sapiens) = test: Cytotoxicity against CaSki transformed human cervical carcinoma cells after 48 hrs by XTT assay
HeLa [1] = test: Cytotoxicity against HPV18 transformed human HeLa cells after 48 hrs by XTT assay; type: functional, cell-based
Method in brief: (§1)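 ATCC lines grown in DMEM with 10% FBS, penicillin/streptomycin, 5% CO2; 1,000 cells/well exposed to compound (HeLa and CaSki tested over 100 to 0.01 µM). After treatment, XTT labeling mixture for 4 h, absorbance at 450 nm. Triplicate runs; IC50 is the average of three independent determinations.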

[2] = Inhibition of PGPH-like activity of 20S proteasome isolated from human LCL after 30 mins by fluorimetric analysis
Method in brief: (§2)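 Semipurified proteasome from lymphoblastoid cells: glass-bead lysis in Tris pH 7.5/MgCl2/DTT/2 mM ATP/sucrose buffer, differential and 100,000g ultracentrifugation. Preincubated with inhibitor 30 min at 37°C, then 45 min at 37°C with Suc-LLVY-AMC (chymotrypsin-like), Boc-LRR-AMC (trypsin-like) or Ac-YVAD-AMC (caspase/PGPH-like) in 50 mM Tris pH 7.5, 5 mM MgCl2, 1 mM DTT. Quenched with 1% SDS; ex 380/em 440 nm; percent inhibition versus untreated.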

[3] = Inhibition of chymotrypsin-like activity of 20S proteasome isolated from human LCL after 30 mins by fluorimetric analysis
Method in brief: as §2

HeLa [4] = test: Increase of polyubiquitinated accumulation in human HeLa cells at 10 uM after 8 hrs by immunoblotting; type: functional, cell-based
Method in brief: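 HeLa cells treated 8 h with or without compound, then lysates immunoblotted for poly-ubiquitinated proteins; β-actin antibody to confirm equal loading; bortezomib positive control.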

[5] = Inhibition of trypsin-like activity of 20S proteasome isolated from human LCL after 30 mins by fluorimetric analysis
Method in brief: as §2

HeLa [6] = test: Inhibition of proteasome activity in human HeLa cells assessed as induction of ubiquitinG76V-FL reporter level at 1 uM after 8 hrs by luciferase assay
Method in brief: (§3)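 HeLa transiently transfected with Ub(G76V)4-FL or CMV-FL control, replated 24 h later at 1×10^4 cells/well, drug added after 18 h attachment. Luciferase measured in cell lysate, RLU expressed as % of control; SE from three independent experiments.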

HeLa [7] = test: Inhibition of proteasome activity in human HeLa cells assessed as induction of ubiquitinG76V-FL reporter level at 5 nM after 8 hrs by luciferase assay; details: 1 µM, in the assay text read “at 1 µM” for “at 5 nM”
Method in brief: as §3

ME-180 = test: Cytotoxicity against HPV58 transformed human ME180 cells after 48 hrs by XTT assay; type: functional, cell-based
Method in brief: as §1

[8] = Cytotoxicity against human keratinocytes assessed as effect on cell viability at 1.6 to 25 uM after 48 hrs by XTT assay; type: cell-based; details: keratinocyte
Method in brief: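 Primary keratinocytes cultured in defined Keratinocyte-SFM, treated 48 h at the indicated concentrations, 1,000 cells/well. XTT reagent for 4 h, absorbance at 450 nm; viability plotted as fraction of untreated control cultures; triplicate.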

SiHa = test: Cytotoxicity against HPV16 transformed human SiHa cells after 48 hrs by XTT assay; type: functional, cell-based
Method in brief: as §1

[9] = target: Cathepsin D (Homo sapiens) (UniProt P07339); test: Inhibition of cathepsin D up to 50 uM by fluorometric analysis
[10] = Inhibition of calpain up to 50 uM by fluorometric analysis

Cathepsin D (Homo sapiens), sequence (P07339 65-162 limits assumed): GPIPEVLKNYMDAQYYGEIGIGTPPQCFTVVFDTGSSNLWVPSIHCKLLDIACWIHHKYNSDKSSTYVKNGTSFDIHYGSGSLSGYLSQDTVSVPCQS
Cathepsin D (Homo sapiens), sequence (P07339 169-412 limits assumed): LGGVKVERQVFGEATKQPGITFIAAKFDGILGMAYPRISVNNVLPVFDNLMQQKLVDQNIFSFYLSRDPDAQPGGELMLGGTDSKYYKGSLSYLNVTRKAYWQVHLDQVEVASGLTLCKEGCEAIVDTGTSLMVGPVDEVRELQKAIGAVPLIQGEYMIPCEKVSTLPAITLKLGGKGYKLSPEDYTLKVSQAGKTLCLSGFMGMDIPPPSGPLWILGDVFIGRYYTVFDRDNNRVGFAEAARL

| Structure (SMILES) | pIC50 (CaSki (Homo sapiens)) | pIC50 (HeLa [1]) | Activity (HeLa [4]) | further results |
| --- | --- | --- | --- | --- |
| CN1C/C(=C\c2ccc(B(O)O)cc2)C(=O)/C(=C/c2ccc(B(O)O)cc2)C1 | 5.05 | 5.10 | – | – |
| N=C(N)NCCC[C@H](NC(=O)[C@H](CCCCN)NC(=O)N1C/C(=C\c2ccc(Cl)c(Cl)c2)C(=O)/C(=C/c2ccc(Cl)c(Cl)c2)C1)C(=O)O | < 4.30 | < 4.30 | – | – |
| O=C1/C(=C/c2ccc(Cl)c(Cl)c2)CN(C(=O)N[C@@H](Cc2ccc(O)cc2)C(=O)O)C/C1=C\c1ccc(Cl)c(Cl)c1 | 5.00 | 5.00 | Active | pIC50 [2]: < 5.00; pIC50 [3]: 5.38; pIC50 [5]: 5.08 |
| O=C1/C(=C/c2ccc(Cl)c(Cl)c2)CN(C(=O)N[C@@H](Cc2ccccc2)C(=O)N[C@@H](Cc2ccc(O)cc2)C(=O)O)C/C1=C\c1ccc(Cl)c(Cl)c1 | < 4.30 | < 4.30 | – | – |
| N=C(N)NCCC[C@H](NC(=O)N1C/C(=C\c2ccc(Cl)c(Cl)c2)C(=O)/C(=C/c2ccc(Cl)c(Cl)c2)C1)C(=O)N[C@@H](CCCCN)C(=O)O | < 4.30 | < 4.30 | – | – |
| CC(C)C[C@H](NC(=O)N1C/C(=C\c2ccc(Cl)c(Cl)c2)C(=O)/C(=C/c2ccc(Cl)c(Cl)c2)C1)C(=O)O | 4.70 | 5.00 | Active | pIC50 [2]: < 5.00; pIC50 [3]: 5.03; pIC50 [5]: < 5.00 |
| O=C(O)CC[C@H](NC(=O)N1C/C(=C\c2ccc(Cl)c(Cl)c2)C(=O)/C(=C/c2ccc(Cl)c(Cl)c2)C1)C(=O)N[C@@H](CC(=O)O)C(=O)O | < 4.30 | < 4.30 | – | – |
| CC(C)C[C@H](NC(=O)[C@H](Cc1ccccc1)NC(=O)c1cnccn1)B(O)O | – | – | – | inhibition (HeLa [6]): Active; inhibition (HeLa [7]): Active |
| NCCCC[C@H](NC(=O)N1C/C(=C\c2ccc(Cl)c(Cl)c2)C(=O)/C(=C/c2ccc(Cl)c(Cl)c2)C1)C(=O)O | < 4.30 | < 4.30 | – | – |
| O=C1/C(=C/c2ccc(Cl)c(Cl)c2)CN(C(=O)N[C@@H](Cc2ccccc2)C(=O)O)C/C1=C\c1ccc(Cl)c(Cl)c1 | 5.82 | 6.49 | Active | Activity (ME-180): Dose-dependent effect; inhibition (HeLa [6]): Active; pIC50 [2]: 5.21; inhibition (HeLa [7]): Active; Activity [8]: Non-toxic; pIC50 [3]: 5.32; Activity (SiHa): Dose-dependent effect; pIC50 [5]: 5.18; inhibition [9]: inactive; inhibition [10]: inactive |
| O=C(O)CC[C@H](NC(=O)N1C/C(=C\c2ccc(Cl)c(Cl)c2)C(=O)/C(=C/c2ccc(Cl)c(Cl)c2)C1)C(=O)O | < 4.30 | < 4.30 | inactive | – |
